Assay results as given in ChEMBL document CHEMBL1156851, “Practical and efficient synthesis of pyrano[3,2-c]pyridone, pyrano[4,3-b]pyran and their hybrids with nucleoside as potential antiviral and antileishmanial agents” (Bioorg Med Chem Lett, 2010).

Tests used:
[1] = system: Human betaherpesvirus 5; test: Antiviral activity against Cytomegalovirus AD169 infected in HEL cells assessed as reduction of viral plaque formation; assay type: functional, organism-based; details: Human betaherpesvirus 5, AD169, HEL
[2] = Cytotoxicity against HEL cells assessed as reduction of cell growth; assay type: cell-based; details: human
[3] = Cytotoxicity against HEL cells assessed as microscopically detectable alteration of cell morphology; assay type: cell-based; details: human
In short: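 Cells are examined under the microscope after exposure. MCC is the minimum concentration that causes a microscopically detectable change in cell morphology.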

[4] = system: Human alphaherpesvirus 3; test: Antiviral activity against thymidine kinase deficient Varicella zoster virus 07/1 infected in HEL cells assessed as reduction of viral plaque formation; assay type: functional, organism-based; details: Human alphaherpesvirus 3, 07/1, HEL
[5] = system: Human alphaherpesvirus 3; test: Antiviral activity against thymidine kinase expressing Varicella Zoster Virus OKA infected in HEL cells assessed as reduction of viral plaque formation; assay type: functional, organism-based; details: Human alphaherpesvirus 3, OKA
[6] = system: Human betaherpesvirus 5; test: Antiviral activity against Cytomegalovirus Davis infected in HEL cells assessed as reduction of viral plaque formation; assay type: functional, organism-based; details: Human betaherpesvirus 5, Davis
[7] = system: Leishmania donovani; test: Antileishmanial activity against Leishmania donovani promastigotes; assay type: functional, organism-based

Structure (SMILES): CC(=O)OC[C@H]1O[C@@H](n2cc(C(c3c(O)cc(C)n(C)c3=O)c3c(O)cc(C)n(C)c3=O)c(=O)[nH]c2=O)C[C@@H]1OC(C)=O
- EC50 [1]: > 100 µM
- CC50 [2]: 20 µM
- MCC [3]: > 100 µM
- EC50 [4]: > 100 µM
- EC50 [5]: 47.8 µM
- EC50 [6]: > 100 µM
- IC50 [7]: > 200 µM

Structure (SMILES): CCn1c(C)cc2c(c1=O)C(c1cn([C@H]3C[C@H](O)[C@@H](CO)O3)c(=O)[nH]c1=O)C(C#N)=C(N)O2 (stereo not given in full)
- EC50 [1]: > 100 µM
- CC50 [2]: > 100 µM
- MCC [3]: > 100 µM
- EC50 [4]: > 100 µM
- EC50 [5]: 71.2 µM
- EC50 [6]: > 100 µM
- IC50 [7]: > 200 µM

Structure (SMILES): CC(=O)OC[C@H]1O[C@@H](n2cc(C(c3c(O)cc(C)oc3=O)c3c(O)cc(C)oc3=O)c(=O)[nH]c2=O)C[C@@H]1OC(C)=O
- EC50 [1]: > 100 µM
- CC50 [2]: 3.8 µM
- MCC [3]: > 100 µM
- EC50 [4]: 48.6 µM
- EC50 [5]: 40.2 µM
- EC50 [6]: > 100 µM
- IC50 [7]: > 200 µM

Structure (SMILES): CC(=O)OC[C@H]1O[C@@H](n2cc(C(c3c(O)cc(C)[nH]c3=O)c3c(O)cc(C)[nH]c3=O)c(=O)[nH]c2=O)C[C@@H]1OC(C)=O
- EC50 [1]: > 100 µM
- CC50 [2]: 36.9 µM
- MCC [3]: > 100 µM
- EC50 [4]: > 100 µM
- EC50 [5]: > 100 µM
- EC50 [6]: > 100 µM
- IC50 [7]: > 200 µM

Structure (SMILES): CC(=O)OC[C@H]1O[C@@H](n2cc(C3C(C#N)=C(N)Oc4cc(C)n(C)c(=O)c43)c(=O)[nH]c2=O)C[C@@H]1OC(C)=O (stereo not given in full)
- EC50 [1]: > 100 µM
- CC50 [2]: > 100 µM
- MCC [3]: > 100 µM
- EC50 [4]: > 100 µM
- EC50 [5]: > 100 µM
- EC50 [6]: > 100 µM
- IC50 [7]: > 200 µM

Structure (SMILES): CCn1c(C)cc2c(c1=O)C(c1cn([C@H]3C[C@H](OC(C)=O)[C@@H](COC(C)=O)O3)c(=O)[nH]c1=O)C(C#N)=C(N)O2 (stereo not given in full)
- EC50 [1]: > 100 µM
- CC50 [2]: > 100 µM
- MCC [3]: > 100 µM
- EC50 [4]: > 100 µM
- EC50 [5]: > 100 µM
- EC50 [6]: > 100 µM
- IC50 [7]: > 200 µM

Structure (SMILES): Cc1cc2c(c(=O)n1C)C(c1cn([C@H]3C[C@H](O)[C@@H](CO)O3)c(=O)[nH]c1=O)C(C#N)=C(N)O2 (stereo not given in full)
- EC50 [1]: > 100 µM
- CC50 [2]: > 100 µM
- MCC [3]: > 100 µM
- EC50 [4]: > 100 µM
- EC50 [5]: 74.6 µM
- EC50 [6]: > 100 µM
- IC50 [7]: > 200 µM

Structure (SMILES): Cc1cc(O)c(C(c2cn([C@H]3C[C@H](O)[C@@H](CO)O3)c(=O)[nH]c2=O)c2c(O)cc(C)oc2=O)c(=O)o1
- EC50 [1]: 20 µM
- CC50 [2]: 1.8 µM
- MCC [3]: > 100 µM
- EC50 [4]: 2.62 µM
- EC50 [5]: 0.6 µM
- EC50 [6]: 20 µM
- IC50 [7]: > 200 µM

Structure (SMILES): Cc1cc2c(c(=O)o1)C(c1cn([C@H]3C[C@H](O)[C@@H](CO)O3)c(=O)[nH]c1=O)C(C#N)=C(N)O2 (stereo not given in full)
- EC50 [1]: 54.7 µM
- CC50 [2]: 3.3 µM
- MCC [3]: > 100 µM
- EC50 [4]: 5.3 µM
- EC50 [5]: 1.8 µM
- EC50 [6]: 54.7 µM
- IC50 [7]: > 200 µM

Structure (SMILES): Cc1cc(O)c(C(c2cn([C@H]3C[C@H](O)[C@@H](CO)O3)c(=O)[nH]c2=O)c2c(O)cc(C)[nH]c2=O)c(=O)[nH]1
- EC50 [1]: 44.7 µM
- CC50 [2]: 2.1 µM
- MCC [3]: > 100 µM
- EC50 [4]: 1.66 µM
- EC50 [5]: 0.32 µM
- EC50 [6]: > 100 µM
- IC50 [7]: 43.5 µM

Structure (SMILES): CC(=O)OC[C@H]1O[C@@H](n2cc(C3C(C#N)=C(N)Oc4cc(C)[nH]c(=O)c43)c(=O)[nH]c2=O)C[C@@H]1OC(C)=O (stereo not given in full)
- EC50 [1]: > 100 µM
- CC50 [2]: > 100 µM
- MCC [3]: > 100 µM
- EC50 [4]: > 100 µM
- EC50 [5]: 100 µM
- EC50 [6]: > 100 µM
- IC50 [7]: 140 µM

Structure (SMILES): CC(=O)OC[C@H]1O[C@@H](n2cc(C3C(C#N)=C(N)Oc4cc(C)oc(=O)c43)c(=O)[nH]c2=O)C[C@@H]1OC(C)=O (stereo not given in full)
- EC50 [1]: > 100 µM
- CC50 [2]: 8.9 µM
- MCC [3]: > 100 µM
- EC50 [4]: > 100 µM
- EC50 [5]: 48.1 µM
- EC50 [6]: > 100 µM
- IC50 [7]: > 200 µM

Structure (SMILES): Cc1cc(O)c(C(c2cn([C@H]3C[C@H](O)[C@@H](CO)O3)c(=O)[nH]c2=O)c2c(O)cc(C)n(C)c2=O)c(=O)n1C
- EC50 [1]: 54.7 µM
- CC50 [2]: 7.7 µM
- MCC [3]: > 100 µM
- EC50 [4]: 16.7 µM
- EC50 [5]: 2.2 µM
- EC50 [6]: > 100 µM
- IC50 [7]: > 200 µM

Structure (SMILES): Cc1cc2c(c(=O)[nH]1)C(c1cn([C@H]3C[C@H](O)[C@@H](CO)O3)c(=O)[nH]c1=O)C(C#N)=C(N)O2 (stereo not given in full)
- EC50 [1]: > 100 µM
- CC50 [2]: > 100 µM
- MCC [3]: > 100 µM
- EC50 [4]: > 100 µM
- EC50 [5]: 55.7 µM
- EC50 [6]: > 100 µM
- IC50 [7]: 10.6 µM

Structure (SMILES): Nc1nc2c(ncn2COCCO)c(=O)[nH]1 [ACYCLOVIR]
- CC50 [2]: 1780 µM
- MCC [3]: > 1780 µM
- EC50 [5]: 0.84 µM

Structure (SMILES): Nc1ccn(C[C@@H](CO)OCP(=O)(O)O)c(=O)n1 [CIDOFOVIR]
- CC50 [2]: 175 µM
- MCC [3]: > 1270 µM
- EC50 [6]: 0.9 µM

Structure (SMILES): N=C(N)c1ccc(OCCCCCOc2ccc(C(=N)N)cc2)cc1 [PENTAMIDINE]
- IC50 [7]: 6.5 µM
